These results are taken from ChEMBL document CHEMBL1135916, “Design, synthesis, and structure-activity relationship of pyridyl imidazolidinones: a novel class of potent and selective human enterovirus 71 inhibitors” (J Med Chem, 2002).

Molecules are shown by their SMILES. Bounds are passed on as bounds.

The nature of data set [1]: (§1) Cytotoxicity against human rhabdomyosarcoma (RD) cells. The format is functional. The essentials:
(§2)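 Test compound at various concentrations added to D551 (human normal skin fibroblast), WI38 (human normal lung fibroblast) or RD cells; incubated 96 h at 37 °C; cells harvested and viable cells counted by trypan blue staining. Triplicate, at least twice.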

For data set [2], the system named is Enterovirus A71. The experiment in a line: Inhibition concentration against EV-71. In kind it is functional, organism-based.
Data set [3] is described as follows: Cytotoxicity against human normal skin fibroblast (D551) cells. The format is cell-based. A digest of the protocol:
as §2

The nature of data set [4]: Selectivity index (RD/EV71) of the compound. The format is functional.
A short description of data set [5]: Selectivity index (D551/EV71) of the compound. In kind it is functional.
A short description of data set [6]: Cytotoxicity against human normal skin fibroblast (W138) cells. The format is cell-based. A digest of the protocol:
as §2

A short description of data set [7]: Selectivity index (W138/EV71) of the compound. In kind it is functional.
A short description of data set [8]: as §1. In kind it is functional. This is another data set of the same source.
Where [9] appears, read: W138 normal skin fibroblast cells.

As for `COc1ccc(OCCCCCCN2CCN(c3ccncc3)C2=O)cc1`, the CC50 (commonly the concentration that lowers cell viability or growth by half) in data set [1] was > 25 µM. Moreover, the IC50 – broadly, the concentration that inhibits the measured activity by half – in data set [2] (Enterovirus A) was 5.43 µM.
In the case of `O=C1N(CCCCCOc2ccc(Br)cc2)CCN1c1ccncc1`, the CC50 in data set [3] (D551 normal skin fibroblast cells) is 50 µM; in data set [1] it was > 25 µM; in data set [6] (setting [9]), 65 µM. The Selectivity index in data set [4] was > 50; in data set [5] it was 100; in data set [7], 130. In data set [2] (Enterovirus A), this compound yielded an IC50 of 0.5 µM.
As to `O=C1N(CCCCCCOc2c(Cl)cccc2Cl)CCN1c1ccncc1`, in data set [2] (Enterovirus A), the IC50 was > 25 µM. Further, in data set [8] (Homo sapiens, RD), the CC50 is > 25 µM.
For the compound `O=C1N(CCCCCOc2ccc(-c3ccc([N+](=O)[O-])cc3)cc2)CCN1c1ccncc1`, the CC50 amounted to 66 µM in data set [3] and 70 µM in data set [6]. The compound also showed an IC50 in data set [2] of 0.33 µM.
In turn, `Cc1ccc(OCCCCCCN2CCN(c3ccncc3)C2=O)cc1` gave an IC50 in data set [2] (Enterovirus A) of 6.36 µM. The CC50 in data set [8] (Homo sapiens, RD) was > 25 µM.
The corresponding values for `O=C1N(CCCCCCOc2ccc(F)cc2)CCN1c1cccnc1` are 9.33 µM and > 25 µM.
`O=C1N(CCCCCOc2ccc(-c3ccc(Cl)cc3)cc2)CCN1c1ccncc1` [listing 1 of 2 here]: the CC50 amounted to 6 µM in data set [3]; 6.25 µM in data set [8] (Homo sapiens, RD); 32 µM in data set [6] (setting [9]). Moreover, in data set [2] (Enterovirus A), it took 0.06 µM to reach half-maximal inhibition (IC50).
In data set [2] (Enterovirus A), `O=C1N(CCCCCCOc2ccc(C(F)(F)F)cc2)CCN1c1cccnc1` registered a half-maximal inhibitory concentration (IC50) of 2.1 µM. In addition, the CC50 in data set [8] (Homo sapiens, RD) was > 25 µM.
Consider `O=C1N(CCCCCOc2ccc(C(F)(F)F)cc2)CCN1c1ccncc1`, for which, in data set [2] (Enterovirus A), the IC50 came to 1.35 µM. The same compound came in with a CC50 in data set [8] (Homo sapiens, RD) of 12.5 µM.
Take `O=C1N(CCCCCCOc2cccc3ccccc23)CCN1c1ccncc1`: the IC50 in data set [2] (Enterovirus A) was > 6.25 µM. In data set [8] (Homo sapiens, RD), this compound had a CC50 of 6.25 µM.
The like results for `O=C1N(CCCCCOc2ccc(Cl)cc2)CCN1c1cccnc1` were, in that order, 4.65 µM and > 25 µM.
The like results for `O=C1N(CCCCCCOc2ccc(Br)cc2)CCN1c1ccccc1` were, in that order, 10.6 µM and > 25 µM.
The like results for `O=C1N(CCCCCCOc2ccc(Br)cc2)CCN1c1ccnc(Cl)c1` were, in that order, > 25 µM and > 25 µM.
With `O=C1N(CCCCCOc2ccc(Br)cc2)CCN1c1ccnc(Cl)c1`, in data set [2] (Enterovirus A), the concentration for half-maximal inhibition (IC50) is > 25 µM. Further, in data set [8] (Homo sapiens, RD), the CC50 is > 25 µM.
As for `O=C1N(CCCCCOc2ccc(-c3ccc(Cl)cc3)cc2)CCN1c1ccncc1` [listing 2 of 2 here], the CC50 in data set [3] came out at 13 µM; in data set [8] it was 12.5 µM; in data set [6], 48 µM.
With `O=C1N(CCCCCCOc2cccc3cccnc23)CCN1c1ccncc1`, the IC50 in data set [2] (Enterovirus A) is > 25 µM. The CC50 in data set [8] (Homo sapiens, RD) is > 25 µM.
Consider `Cc1ccc(OCCCCCCN2CCN(c3cccnc3)C2=O)cc1`, for which, in data set [2] (Enterovirus A), the IC50 is > 25 µM. Also, the CC50 in data set [8] (Homo sapiens, RD) is > 25 µM.
As for `O=C1N(CCCCCCOc2ccc(Br)cc2)CCN1c1ccncn1`, the IC50 in data set [2] (Enterovirus A) is > 25 µM. Further, the CC50 in data set [8] (Homo sapiens, RD) was > 25 µM.
With `CSc1ccc(OCCCCCCN2CCN(c3ccncc3)C2=O)cc1`, the CC50 in data set [1] was > 25 µM. The compound further showed an IC50 in data set [2] (Enterovirus A) of 4.96 µM.
With `CN(C)c1cccc(OCCCCCCN2CCN(c3ccncc3)C2=O)c1`, the IC50 in data set [2] (Enterovirus A) was > 25 µM. Besides, in data set [8] (Homo sapiens, RD), the CC50 was > 25 µM.
Compound `O=C1N(CCCCCCCOc2ccc(C(F)(F)F)cc2)CCN1c1ccncc1` had an IC50 in data set [2] (Enterovirus A) of 0.61 µM. The cytotoxic concentration (CC50) in data set [8] (Homo sapiens, RD) was 6.25 µM.
`O=C1N(CCCCCCOc2ccc(Cl)cc2)CCN1c1cccnc1` yielded an IC50 in data set [2] (Enterovirus A) of 2.52 µM. The CC50 in data set [8] (Homo sapiens, RD) was > 25 µM.
The corresponding values for `O=C1N(CCCCCCCOc2ccc(Br)cc2)CCN1c1ccncc1` are 0.56 µM and > 25 µM.
The corresponding values for `O=C1N(CCCCCOc2ccc(Br)cc2)CCN1c1ccccc1` are 10.7 µM and > 25 µM.
As to `CSc1ccc(OCCCCCCN2CCN(c3ccnc(Cl)c3)C2=O)cc1`, the IC50 in data set [2] (Enterovirus A) is > 25 µM. The CC50 in data set [8] (Homo sapiens, RD) is > 25 µM.
